The source made the active and inactive calls. The rule behind the calls is not given here.
Experiments:
HaCaT [1] = experiment: Activation of mitochondrial cytochrome C oxidase in human HaCaT lysate at 0.87 to 7 uM using equine cardiac cytochrome C substrate by spectrophotometry
Outline: (§1)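 Lysis in HEPES buffer (20 mM HEPES, 0.1% Triton, 1 mM EDTA). Lysates were Bradford-adjusted to 2 mg/mL. v0 was taken without substrate, then 50 μM reduced cytochrome c was added. Loss was read at 550 nm over 90 s. Slopes gave U/μg. Activity was expressed as % of the DMSO 0.1% control; n=3, mean ± SD, paired t test.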

HaCaT [2] = experiment: Activation of mitochondrial cytochrome C oxidase in human HaCaT lysate at 0.81 uM using equine cardiac cytochrome C substrate by spectrophotometry; outline: as §1
HaCaT [3] = experiment: Activation of mitochondrial cytochrome C oxidase in human HaCaT lysate using equine cardiac cytochrome C substrate by spectrophotometry relative to resveratrol
HaCaT [4] = experiment: Induction of mitochondrial biogenesis in human HaCaT cells assessed as ratio of mitochondrial COX2 to UCP2 gene quantity at 1.75 to 7 uM by qPCR; type: functional, cell-based
Outline: (§2)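 HaCaT cells were treated as for the oxidase assay, but for 48 h. Lysis in Tris 10 mM/EDTA 1 mM/NaOAc 0.3 M/SDS 1%, then phenol DNA extraction. SYBR Green qPCR ran 45 cycles at 60 °C with calibration curves from serial DNA dilutions. Mitochondrial 16S or cox2 DNA was quantified relative to nuclear ucp-2 DNA and normalized to untreated cells; biogenesis was taken as a ratio >1. n=3, mean ± SD, paired t test.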

HaCaT [5] = experiment: Induction of mitochondrial biogenesis in human HaCaT cells assessed as mitochondrial 16S rRNA level by qPCR; type: functional, cell-based; outline: as §2
HaCaT [6] = experiment: Activation of mitochondrial cytochrome C oxidase in human HaCaT lysate at 50 uM using equine cardiac cytochrome C substrate by spectrophotometry; outline: as §1

Compound	Activity (HaCaT [1])	Activity (HaCaT [2])	fold change (FC) (HaCaT [3])	Activity (HaCaT [4])	Activity (HaCaT [5])	Activity (HaCaT [6]) [%]
O=C(C[C@](O)(Cc1ccc(O)cc1)C(=O)OCc1ccc(O[C@@H]2O[C@H](CO)[C@@H](O)[C@H](O)[C@H]2O)cc1)OCc1ccc(O[C@@H]2O[C@H](CO)[C@@H](O)[C@H](O)[C@H]2O)cc1	158%	Active	60	inactive	inactive	
O=C(C[C@](O)(Cc1ccc(O)cc1)C(=O)O)OCc1ccc(O[C@@H]2O[C@H](CO)[C@@H](O)[C@H](O)[C@H]2O)cc1	inactive			inactive	inactive	
O=C(/C=C/c1ccccc1)O[C@@H]1[C@@H](O)[C@H](O[C@@](CC(=O)OCc2ccc(O[C@@H]3O[C@H](CO)[C@@H](O)[C@H](O)[C@H]3O)cc2)(Cc2ccc(O)cc2)C(=O)OCc2ccc(O[C@@H]3O[C@H](CO)[C@@H](O)[C@H](O)[C@H]3O)cc2)O[C@H](CO)[C@H]1O	inactive					
Oc1ccc(/C=C/c2cc(O)cc(O)c2)cc1						138
O=C(O)C[C@](O)(Cc1ccc(O)cc1)C(=O)O		Active	60	inactive	inactive	

From ChEMBL document CHEMBL1799945, “Glucosyloxybenzyl eucomate derivatives from Vanda teres stimulate HaCaT cytochrome c oxidase” (J Nat Prod, 2011)
